Experimental findings from ChEMBL document CHEMBL1177778, “One-pot multicomponent synthesis and anti-microbial evaluation of 2'-(indol-3-yl)-2-oxospiro(indoline-3,4'-pyran) derivatives” (2010) are described below.

Common to all, as to format: functional
What all share (conditions): for zone of inhibition at 100 µg/mL: read-out: DIZ

For one assay, the system named is Bacillus subtilis. The assay can be described thus: Antimicrobial activity against Bacillus subtilis at 100 ug/ml after 24 to 48 hrs by disk diffusion method. Put shortly:
(§1)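 Disc diffusion (cup plate) screen. Organism suspensions were applied to plates and incubated at 36 °C for 24–48 h in a sufficiently humid chamber, after which the zone of inhibition was read. Compounds were dissolved in DMSO as a stock solution and serially diluted to test solutions of 25, 50, 75, 100 and 150 µg/ml.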

Assay [1] relates to Staphylococcus epidermidis. Kind of assay: Antimicrobial activity against Staphylococcus epidermidis at 100 ug/ml after 24 to 48 hrs by disk diffusion method. Summed up:
as §1

The next assay has as its system Staphylococcus aureus. Kind of assay: Antimicrobial activity against Staphylococcus aureus at 100 ug/ml after 24 to 48 hrs by disk diffusion method. Put shortly: as §1
For orientation: A growth-free zone around the sample is the usual read-out of agar diffusion tests.

The next assay relates to Aspergillus niger. Kind of assay: Antimicrobial activity against Aspergillus niger at 100 ug/ml after 24 to 48 hrs by disk diffusion method. Put shortly:
as §1

For `CCOC(=O)C1=C(N)OC(c2c(C)[nH]c3ccccc23)=C(C#N)[C@@]12C(=O)c1cccc3cccc2c13`, the zone of inhibition at 100 µg/mL with Bacillus subtilis was found to be 18 mm; in assay [1], 16 mm; with Staphylococcus aureus, 20 mm; in the assay with Aspergillus niger, 26 mm.

Take `CCCCN1C(=O)[C@@]2(C(C#N)=C(c3c[nH]c4ccccc34)OC(N)=C2C(=O)OCC)c2ccccc21`: the zone of inhibition at 100 µg/mL with Bacillus subtilis is 17 mm; in assay [1], 14 mm; with Staphylococcus aureus, 16 mm; with Aspergillus niger, 27 mm.

For the molecule `CCOC(=O)C1=C(N)OC(c2cn(C)c3ccccc23)=C(C#N)[C@@]12C(=O)c1cccc3cccc2c13`, the zone of inhibition at 100 µg/mL was found to be 18 mm in the assay with Bacillus subtilis, 18 mm in assay [1], 19 mm in the assay with Staphylococcus aureus and 22 mm with Aspergillus niger.

In the case of `CCOC(=O)C1=C(N)OC(c2c[nH]c3ccccc23)=C(C#N)[C@@]12C(=O)N(C)c1ccccc12`, the zone of inhibition at 100 µg/mL in the assay with Bacillus subtilis is 13 mm; in assay [1] it was 14 mm; with Staphylococcus aureus it was 18 mm; in the assay on Aspergillus niger it was 23 mm.

Consider `CCOC(=O)CN1C(=O)[C@@]2(C(C#N)=C(c3c[nH]c4ccccc34)OC(N)=C2C(=O)OCC)c2ccccc21`, for which the zone of inhibition at 100 µg/mL with Bacillus subtilis is 12 mm; in assay [1], 10 mm; in the assay with Staphylococcus aureus it was 14 mm; in the assay on Aspergillus niger, 21 mm.

On to `Cc1[nH]c2ccccc2c1C1=C(C#N)[C@@]2(C(=O)c3cccc4cccc2c34)C(C#N)=C(N)O1`, for which the zone of inhibition at 100 µg/mL was found to be 19 mm with Bacillus subtilis, 16 mm in assay [1], 20 mm in the assay on Staphylococcus aureus and 26 mm in the assay with Aspergillus niger.

Consider `O=C(N[C@H](CO)[C@H](O)c1ccc([N+](=O)[O-])cc1)C(Cl)Cl` [CHLORAMPHENICOL], for which the zone of inhibition at 100 µg/mL came out at 32 mm in the assay on Bacillus subtilis, 31 mm in assay [1], 29 mm with Staphylococcus aureus and 25 mm in the assay on Aspergillus niger.

`CCOC(=O)C1=C(N)OC(c2c[nH]c3ccccc23)=C(C#N)[C@@]12C(=O)c1cccc3cccc2c13`: the zone of inhibition at 100 µg/mL amounted to 17 mm in the assay with Bacillus subtilis, 18 mm in assay [1], 20 mm with Staphylococcus aureus and 27 mm in the assay on Aspergillus niger.

For NYSTATIN, in the assay on Aspergillus niger, the inhibition zone (IZ) was determined as 28 mm.

`C#CCN1C(=O)[C@@]2(C(C#N)=C(c3c[nH]c4ccccc34)OC(N)=C2C(=O)OCC)c2ccccc21`: the zone of inhibition at 100 µg/mL was determined as 17 mm in the assay on Bacillus subtilis, 16 mm in assay [1], 16 mm in the assay with Staphylococcus aureus and 25 mm in the assay with Aspergillus niger.

GENTAMICIN SULFATE: the inhibition zone (IZ) in the assay on Bacillus subtilis is 30 mm; in assay [1], 28 mm; in the assay on Staphylococcus aureus it was 26 mm; in the assay with Aspergillus niger, 28 mm.

Take `CCOC(=O)CN1C(=O)[C@]2(C(C#N)=C(N)OC(c3c[nH]c4ccccc34)=C2C#N)c2ccccc21`: the zone of inhibition at 100 µg/mL in the assay on Bacillus subtilis was 26 mm; in assay [1], 25 mm; with Staphylococcus aureus, 24 mm; with Aspergillus niger, 25 mm.

As to `CN1C(=O)[C@]2(C(C#N)=C(N)OC(c3c[nH]c4ccccc34)=C2C#N)c2ccccc21`, the zone of inhibition at 100 µg/mL was found to be 26 mm with Bacillus subtilis, 28 mm in assay [1], 27 mm in the assay with Staphylococcus aureus and 27 mm in the assay with Aspergillus niger.

As for `N#CC1=C(N)OC(c2c[nH]c3ccccc23)=C(C#N)[C@@]12C(=O)Nc1ccccc12`, the zone of inhibition at 100 µg/mL with Bacillus subtilis was 28 mm; in assay [1], 30 mm; with Staphylococcus aureus, 29 mm; in the assay on Aspergillus niger, 28 mm.

For the molecule `C=CCN1C(=O)[C@@]2(C(C#N)=C(c3c[nH]c4ccccc34)OC(N)=C2C(=O)OCC)c2ccccc21`, the zone of inhibition at 100 µg/mL in the assay on Bacillus subtilis was determined as 14 mm; in assay [1] it was 13 mm; in the assay with Staphylococcus aureus it was 18 mm; in the assay on Aspergillus niger, 21 mm.

Consider `Cn1cc(C2=C(C#N)[C@@]3(C(=O)c4cccc5cccc3c45)C(C#N)=C(N)O2)c2ccccc21`, for which the zone of inhibition at 100 µg/mL stood at 36 mm in the assay on Bacillus subtilis, 38 mm in assay [1], 39 mm in the assay with Staphylococcus aureus and 28 mm in the assay with Aspergillus niger.

As to `CCOC(=O)C1=C(N)OC(c2c[nH]c3ccccc23)=C(C#N)[C@@]12C(=O)Nc1ccccc12`, the zone of inhibition at 100 µg/mL in the assay with Bacillus subtilis came to 19 mm; in assay [1] it was 18 mm; with Staphylococcus aureus, 18 mm; with Aspergillus niger, 23 mm.

Turning to `CCOC(=O)C1=C(N)OC(c2c[nH]c3ccccc23)=C(C#N)[C@@]12C(=O)N(Cc1ccccc1)c1ccccc12`, the zone of inhibition at 100 µg/mL in the assay on Bacillus subtilis amounted to 14 mm; in assay [1], 15 mm; in the assay on Staphylococcus aureus, 16 mm; in the assay with Aspergillus niger it was 24 mm.

`N#CC1=C(N)OC(c2c[nH]c3ccccc23)=C(C#N)[C@@]12C(=O)N(Cc1ccccc1)c1ccccc12`: the zone of inhibition at 100 µg/mL in the assay on Bacillus subtilis came to 30 mm; in assay [1], 31 mm; with Staphylococcus aureus it was 29 mm; with Aspergillus niger, 24 mm.

Turning to `N#CC1=C(N)OC(c2c[nH]c3ccccc23)=C(C#N)[C@@]12C(=O)c1cccc3cccc2c13`, the zone of inhibition at 100 µg/mL in the assay with Bacillus subtilis was found to be 40 mm; in assay [1], 39 mm; in the assay on Staphylococcus aureus, 38 mm; in the assay with Aspergillus niger, 29 mm.

Regarding `C#CCN1C(=O)[C@]2(C(C#N)=C(N)OC(c3c[nH]c4ccccc34)=C2C#N)c2ccccc21`, the zone of inhibition at 100 µg/mL in the assay on Bacillus subtilis is 20 mm; in assay [1], 19 mm; in the assay with Staphylococcus aureus it was 18 mm; with Aspergillus niger it was 25 mm.
